Assay results pooled from the literature.
Compare with care: the assays were run in different laboratories.
Target: Dual specificity protein kinase CLK1 (CLK1, Homo sapiens, UniProt P49759)

Cn1cncc1C1=CN(c2ncnc3[nH]cnc23)CCS1
inhibition (enzyme activity; inhibitor; radiometric; 2 µM): 97.3%

CC(C)(C)c1nc2c(s1)c1nc(N)ncc1c1ccc(NS(=O)(=O)c3c(F)cccc3F)c(F)c12
remaining activity (enzyme activity; inhibitor; radiometric; 1 µM): 91%

Cc1ccc(NC(=O)c2ccc(C)c(C(F)(F)F)c2)cc1C#Cc1nn(C2CCC(O)CC2)c2ncnc(N)c12 (stereo not shown)
remaining signal (cell-free assay; 10 µM): 64%

Cc1ccc(C(=O)Nc2ccc(CN3CCN(C)CC3)c(C(F)(F)F)c2)cc1C#Cc1cnc2cccnn12
remaining activity (enzyme activity; inhibitor; 23.5 nM): 38%

O=C1NC(=O)c2cc(Nc3ccc(F)cc3)c(Nc3ccc(F)cc3)cc21
remaining signal (cell-free assay; 0.5 µM): 102%

O=C(Nc1cnn(-c2csc(C(=O)NC3COC3)c2)c1)Nc1ccccc1Cl
remaining activity (enzyme activity; inhibitor; 5 µM): 81%

CNCc1ccccc1-c1csc([C@H](C)Nc2nc(C)nc3cc(OC)c(OC)cc23)c1
remaining binding (cell-free assay; competition with immobilised ligand; 1 µM): 95%

COc1cc2nccc(Oc3ccc(NC(=O)Nc4ccc(F)cc4F)c(F)c3)c2cc1OC
ΔTm (thermal stability; DSF; 10 µM): 5 to 10 °C

Cc1sc(C(=O)NC2COC2)cc1-n1cc(NC(=O)Nc2c(F)cccc2Cl)cn1
remaining activity (enzyme activity; inhibitor; 10 µM): 98.4%

O=C(N1CCS(=O)(=O)CC1)N1C[C@H](c2ccc(OC(F)(F)F)cc2)C[C@H](c2nc(C3CC3)no2)C1
remaining binding (cell-free assay; competition with immobilised ligand; 1 µM): 98%

CCCS(=O)(=O)Nc1ccc(F)c(C(=O)c2c[nH]c3ncc(-c4ccc(Cl)cc4)cc23)c1F
inhibition (enzyme activity; inhibitor; 1 µM): < 10%

O=C(O)[C@H]1[C@H](Cn2nnc3ccccc3c2=O)CC[C@@H]1C(=O)c1ccc(OCCC2CCOCC2)cc1
remaining binding (cell-free assay; competition with immobilised ligand; 1 µM): 98%

COc1cc2c(Nc3ccc(Br)cc3F)ncnc2cc1OCC1CCN(C)CC1
remaining signal (cell-free assay; 0.5 µM): 105%

Cc1cc(NC(=O)c2cccc3cc(-c4cccc5[nH]nc(N)c45)ccc23)ccc1F
activity vs control (enzyme activity; inhibitor; 0.1 µM): 97%

COc1cc(-c2cc(-c3ccc(N4CCNCC4)cc3)cnc2C)cc(OC)c1OC
inhibition (enzyme activity; inhibitor; 0.1 µM): 1%

C[S+]([O-])c1ccc(-c2nc(-c3ccncc3)c(-c3ccc(F)cc3)[nH]2)cc1 (stereo not shown)
remaining signal (cell-free assay; 0.5 µM): 101%

O=C(NCc1ncc(C(F)(F)F)cc1Cl)c1ccc2c(c1)C1(CCS(=O)(=O)CC1)[C@H](C1CC1)N2S(=O)(=O)c1ccc(F)cc1
remaining binding (cell-free assay; competition with immobilised ligand; 1 µM): 100%

CC(C)(O)[C@H]1CC[C@H](Nc2ccc3ncc(-c4cccc(C(F)(F)F)c4)n3n2)CC1
remaining activity (enzyme activity; inhibitor; 1 µM): 8.45%

O=C(O)c1cc(-c2ccc(C3CCNCC3)cc2)c2ccc(-c3ccc(C(F)(F)F)cc3)cc2c1
remaining binding (cell-free assay; competition with immobilised ligand; 1 µM): 100%

COc1cc2ncnc(Nc3ccc(Oc4ccccc4)c(C)c3C)c2cc1OC
inhibition (enzyme activity; inhibitor; 1 µM): 3%

Oc1cccc(-c2nc(N3CCOCC3)c3oc4ncccc4c3n2)c1
remaining signal (cell-free assay; 0.5 µM): 85.2%

CC(=O)N1CCC(c2ccc(C(=O)NC(=N)N)cc2C(F)(F)F)CC1
remaining binding (cell-free assay; competition with immobilised ligand; 1 µM): 100%
